Reference: ChEMBL document CHEMBL4311940, “Design, Synthesis, and Biological Evaluation of 4-Methyl Quinazoline Derivatives as Anticancer Agents Simultaneously Targeting Phosphoinositide 3-Kinases and Histone Deacetylases” (J Med Chem, 2019)

Key:
THP-1 = experiment: Antiproliferative activity against human THP1 cells after 96 hrs by MTT assay; format: functional, cell-based; conditions: THP-1, 96 h
Huh-7 = experiment: Antiproliferative activity against human HuH7 cells after 96 hrs by MTT assay; format: functional, cell-based; conditions: Huh-7, 96 h
[1] = Drug concentration in human HCT116 cells assessed per million cells at 25 uM after 1 hr by LC/MS/MS analysis; format: ADME, cell-based; conditions: hct-116, 1 h
In short: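 HCT116 cells seeded overnight, exposed 1 h to 25 μM compound in 4 wells, washed three times with PBS; one well trypsinized for cell count, three scraped, sonicated, acetonitrile-extracted, LC/MS/MS; nmol per million cells = concentration × total volume / cell number.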

[2] = AUC (0 to infinity) in ICR mouse at 30 mg/kg, po measured after 0.083 to 24 hrs by LC/MS/MS analysis; format: ADME, organism-based; set-up: dose 30 mg/kg, time infinity, route oral; conditions: in vivo
In short: (§1)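 ICR mice; iv 3 mg/kg in 10% DMSO/saline (3 mice/group), blood at 0.033, 0.083, 0.25, 0.5, 1, 2, 4, 8, 12, 24 h; po 30 mg/kg as 0.5% cmc/0.3% Tween 80 suspension (5 mice/group), blood at 0.083–24 h. Plasma extracted with acetonitrile, LC/MS/MS; parameters by noncompartmental analysis.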

HCT-116 [3] = experiment: Induction of apoptosis in human HCT116 cells assessed as live cells at 20 nM after 48 hrs by Annexin V-FITC/propidium iodide staining-based flow cytometric analysis (reference value: 89.6%); format: functional
HCT-116 [4] = experiment: Induction of apoptosis in human HCT116 cells assessed as early apoptotic cells at 100 nM after 48 hrs by Annexin V-FITC/propidium iodide staining-based flow cytometric analysis (reference value: 1.33%); format: functional
Histone deacetylase 11 = Histone deacetylase 11 (Homo sapiens, UniProt Q96DB2); experiment: Inhibition of recombinant human full length HDAC11 expressed in baculovirus infected Sf9 insect cells using Ac-peptide as substrate preincubated for 15 mins followed by substrate addition and measured after 1 hr
Histone deacetylase 11, sequence (Q96DB2 whole entry, canonical isoform): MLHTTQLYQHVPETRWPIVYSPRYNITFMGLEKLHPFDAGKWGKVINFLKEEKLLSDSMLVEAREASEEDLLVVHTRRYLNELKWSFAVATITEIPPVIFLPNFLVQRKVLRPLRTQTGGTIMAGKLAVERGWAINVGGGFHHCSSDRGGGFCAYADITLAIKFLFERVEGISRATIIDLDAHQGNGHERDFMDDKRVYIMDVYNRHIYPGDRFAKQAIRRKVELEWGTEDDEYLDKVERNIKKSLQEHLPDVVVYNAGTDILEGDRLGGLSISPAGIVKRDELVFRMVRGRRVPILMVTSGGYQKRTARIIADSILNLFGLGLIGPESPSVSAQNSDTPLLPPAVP
In short: (§2)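 Recombinant HDAC isoforms mixed with serially diluted compound in assay buffer for 15 min at room temperature. Ac-peptide substrate then added and incubated 1 h at room temperature. Signal read on a plate reader; IC50 by curve fitting.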

HGC-27 = experiment: Antiproliferative activity against human HGC27 cells after 96 hrs by MTT assay; format: functional, cell-based; conditions: HGC-27, 96 h
HCT-116 [5] = experiment: Induction of apoptosis in human HCT116 cells assessed as early apoptotic cells at 20 nM after 48 hrs by Annexin V-FITC/propidium iodide staining-based flow cytometric analysis (reference value: 1.33%); format: functional
NCI-H1299 = experiment: Antiproliferative activity against human NCI-H1299 cells after 96 hrs by MTT assay; format: functional, cell-based; conditions: NCI-H1299, 96 h
HCT-116 [6] = experiment: Induction of apoptosis in human HCT116 cells assessed as live cells at 100 nM after 48 hrs by Annexin V-FITC/propidium iodide staining-based flow cytometric analysis (reference value: 89.6%); format: functional
[7] = Mutagenicity in Salmonella typhimurium TA100 at 5 to 500 ug/plate in presence of s9 mix by Ames test; format: toxicity, subcellular; conditions: salmonella enterica subsp. enterica serovar typhimurium
In short: (§3)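 Plate incorporation method at 5, 50 and 500 μg/plate, with and without S9 activation. At least three plates per dose, incubated 72 h at 37 °C, revertants counted. Mean revertants compared with vehicle and positive controls.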

[8] = Mutagenicity in Salmonella typhimurium TA97 at 5 to 500 ug/plate in absence of s9 mix by Ames test; format: toxicity; conditions: salmonella enterica subsp. enterica serovar typhimurium; in short: as §3
[9] = Clearance in ICR mouse at 3 mg/kg, iv measured after 0.033 to 24 hrs by LC/MS/MS analysis; format: ADME, organism-based; conditions: in vivo; in short: as §1
[10] = Mutagenicity in Salmonella typhimurium TA102 at 5 to 500 ug/plate in presence of s9 mix by Ames test; format: toxicity, subcellular; conditions: salmonella enterica subsp. enterica serovar typhimurium; in short: as §3
Bel-7402 = experiment: Antiproliferative activity against human Bel7402 cells after 96 hrs by MTT assay; format: functional, cell-based; conditions: Bel-7402, 96 h
[11] = Mutagenicity in Salmonella typhimurium TA98 at 5 to 500 ug/plate in presence of s9 mix by Ames test; format: toxicity, subcellular; conditions: salmonella enterica subsp. enterica serovar typhimurium; in short: as §3
HCT-116 [12] = experiment: Induction of apoptosis in human HCT116 cells assessed as early apoptotic cells at 500 nM after 48 hrs by Annexin V-FITC/propidium iodide staining-based flow cytometric analysis (reference value: 1.33%); format: functional
HCT-116 [13] = experiment: Induction of apoptosis in human HCT116 cells assessed as late apoptotic cells at 500 nM after 48 hrs by Annexin V-FITC/propidium iodide staining-based flow cytometric analysis (reference value: 3.87%); format: functional
U-87 MG = experiment: Antiproliferative activity against human U87 cells after 96 hrs by MTT assay; format: functional, cell-based, U-87MG ATCC
[14] = Mutagenicity in Salmonella typhimurium TA98 at 5 to 500 ug/plate in absence of s9 mix by Ames test; format: toxicity; conditions: salmonella enterica subsp. enterica serovar typhimurium; in short: as §3
HCT-116 [15] = experiment: Induction of cell cycle arrest in human HCT116 cells assessed as accumulation at G1 phase at 100 to 500 nM after 24 hrs by propidium iodide/RNase staining-based FACS analysis; format: functional
In short: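 HCT116 cells cultured overnight in 6-well plates, exposed to compound at various concentrations for 24 h; FxCycle PI/RNase staining and flow cytometry for cell cycle phase distribution.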

HCT-116 [16] = experiment: Induction of apoptosis in human HCT116 cells assessed as necrotic cells at 100 nM after 48 hrs by Annexin V-FITC/propidium iodide staining-based flow cytometric analysis (reference value: 5.23%); format: functional
MDA-MB-453 = experiment: Antiproliferative activity against human MDA-MB-453 cells after 96 hrs by MTT assay; format: functional, cell-based; conditions: MDA-MB-453, 96 h
Histone deacetylase 4 = Histone deacetylase 4 (Homo sapiens, UniProt P56524); experiment: Inhibition of recombinant human full length HDAC4 expressed in baculovirus infected Sf9 insect cells using Ac-peptide as substrate preincubated for 15 mins followed by substrate addition and measured after 1 hr; in short: as §2
Histone deacetylase 4, sequence (P56524 whole entry): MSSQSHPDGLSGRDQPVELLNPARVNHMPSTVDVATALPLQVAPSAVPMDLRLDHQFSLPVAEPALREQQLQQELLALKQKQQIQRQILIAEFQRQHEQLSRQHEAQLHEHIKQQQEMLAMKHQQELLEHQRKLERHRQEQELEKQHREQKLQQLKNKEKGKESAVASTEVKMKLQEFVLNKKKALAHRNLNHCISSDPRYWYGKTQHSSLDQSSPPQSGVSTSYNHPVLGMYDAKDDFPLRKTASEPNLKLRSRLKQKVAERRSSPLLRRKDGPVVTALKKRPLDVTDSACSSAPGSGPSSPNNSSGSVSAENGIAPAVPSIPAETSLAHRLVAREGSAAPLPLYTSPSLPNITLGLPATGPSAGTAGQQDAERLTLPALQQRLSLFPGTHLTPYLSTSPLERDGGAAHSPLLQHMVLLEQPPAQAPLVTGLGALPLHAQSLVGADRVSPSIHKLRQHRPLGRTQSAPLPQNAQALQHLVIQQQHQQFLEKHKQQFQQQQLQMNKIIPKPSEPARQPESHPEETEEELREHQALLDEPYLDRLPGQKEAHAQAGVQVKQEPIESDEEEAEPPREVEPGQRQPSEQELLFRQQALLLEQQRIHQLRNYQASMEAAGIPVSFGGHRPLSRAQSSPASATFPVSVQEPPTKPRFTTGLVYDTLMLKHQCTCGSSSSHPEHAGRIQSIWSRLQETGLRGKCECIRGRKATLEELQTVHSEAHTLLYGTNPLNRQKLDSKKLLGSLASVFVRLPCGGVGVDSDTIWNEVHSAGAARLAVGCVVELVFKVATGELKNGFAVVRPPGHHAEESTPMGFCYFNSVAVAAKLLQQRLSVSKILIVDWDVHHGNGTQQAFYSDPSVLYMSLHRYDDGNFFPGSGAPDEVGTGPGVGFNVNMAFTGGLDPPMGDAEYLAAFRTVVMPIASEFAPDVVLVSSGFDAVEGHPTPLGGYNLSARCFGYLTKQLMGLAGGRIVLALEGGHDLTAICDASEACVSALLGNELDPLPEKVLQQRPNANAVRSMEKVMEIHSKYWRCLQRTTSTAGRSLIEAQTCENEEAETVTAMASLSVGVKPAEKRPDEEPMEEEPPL

[17] = target: Serine/threonine-protein kinase mTOR (Homo sapiens, UniProt P42345); experiment: Inhibition of recombinant human N-terminal FLAG-tagged mTOR (1362 to end amino acids) using ULight-4E-BP1 as substrate incubated for 1 hr by LANCE Ultra assay
In short: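 mTOR protein, compound, ULight-4E-BP1 (Thr37/46) peptide and ATP in kinase buffer, 30 min at room temperature. LANCE detection buffer with EDTA and Eu-anti-phospho-4E-BP1 (Thr37/46) antibody added, then 1 h equilibration at room temperature. TR-FRET read; IC50 by curve fitting.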

[18] = AUC (0 to t) in ICR mouse at 3 mg/kg, iv measured after 0.033 to 24 hrs by LC/MS/MS analysis; format: ADME, organism-based; set-up: dose 3 mg/kg, time upper 24 hr, time lower 0.033 hr, route intravenous; conditions: in vivo; in short: as §1
[19] = Mutagenicity in Salmonella typhimurium TA100 at 5 to 500 ug/plate in absence of s9 mix by Ames test; format: toxicity; conditions: salmonella enterica subsp. enterica serovar typhimurium; in short: as §3
[20] = Toxicity in ip dosed ICR mouse assessed as maximum tolerated dose; format: organism-based; conditions: in vivo
In short: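 Male ICR mice, 6−8 weeks old, given one dose; vehicle 0.5% cmc with Tween 80 for oral dosing, saline for intraperitoneal dosing. Clinical signs observed and body weights recorded for 7 consecutive days after dosing to set the maximum tolerated dose.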

[21] = Mutagenicity in Salmonella typhimurium TA97 at 5 to 500 ug/plate in presence of s9 mix by Ames test; format: toxicity, subcellular; conditions: salmonella enterica subsp. enterica serovar typhimurium; in short: as §3

Structure (SMILES) | IC50 (THP-1) | IC50 (Huh-7) | Drug metabolism [1] | Activity (HCT-116 [3]) | Activity (HCT-116 [4]) | IC50 (Histone deacetylase 11) | IC50 (HGC-27) | Activity (HCT-116 [5]) | IC50 (NCI-H1299) | Activity (HCT-116 [6]) | Activity [7] | Activity [8] | clearance [9] | Activity [10] | IC50 (Bel-7402) | Activity [11] | Activity (HCT-116 [12]) | Activity (HCT-116 [13]) | IC50 (U-87 MG) | Activity [14] | other results
COc1ccc(-c2cc(OCCN(C)c3ncc(C(=O)NO)cn3)c3ncnc(C)c3c2)cn1 | 0.91 µM | 0.24 µM | Metabolite_Detected | 83.6% | 16.8% | > 1 µM | 0.014 µM | 4.53% | 0.18 µM | 70.2% | Non-Toxic | Non-Toxic | 352 mL/min/kg | Non-Toxic | 1.6 µM | Non-Toxic | 29.1% | 24.4% | 0.34 µM | Non-Toxic | AUC [2]: 51.4 ng·h/mL; Activity (HCT-116 [15]): Dose-dependent effect; Activity (HCT-116 [16]): 2.99%; IC50 (MDA-MB-453): 0.004 µM; IC50 (Histone deacetylase 4): 0.972 µM; IC50 [17]: 6.26 µM; AUC(0-t) [18]: 133 ng·h/mL; Activity [19]: Non-Toxic; MTD [20]: > 100 mg/kg; Activity [21]: Non-Toxic
COc1ncc(-c2cc(OCCCCCCC(=O)NO)c3ncnc(C)c3c2)cc1F | 5.4 µM | 2.5 µM | Metabolite_Detected | 88.6% | 6.56% | > 1 µM | 0.11 µM | 1.83% | 1 µM | 80.8% | Non-Toxic | Non-Toxic | 90 mL/min/kg | Non-Toxic | 5.2 µM | Non-Toxic | 18.2% | 10.3% | 3.2 µM | Non-Toxic | AUC(0-inf) ([2]; ICR): 274 ng·h/mL; Activity (HCT-116 [15]): Dose-dependent effect; Activity (HCT-116 [16]): 4.64%; IC50 (MDA-MB-453): 0.3 µM; IC50 (Histone deacetylase 4): > 1 µM; IC50 [17]: 2.86 µM; AUC(0-t) [18]: 551 ng·h/mL; Activity [19]: Non-Toxic; MTD [20]: > 100 mg/kg; Activity [21]: Non-Toxic
